Compound activity: PubChem BioAssay, several laboratories
A selection: hits, their analogues and other compounds. The true share with any hit is near 2.2%.
C8 TRAIL sens = sensitizes caspase-8 expressing cells to TRAIL; NB7+C8 cells + TRAIL, ATPlite viability luminescence; AID 624354; 1% of 360,000 active; inhibition (viability loss, TRAIL sensitization), % at 10 µM;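 active = compounds causing at least 50% loss of cell viability in the single-dose screen, relative to plate controls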
FLuc inh counter = Photinus pyralis luciferase inhibition counter-screen; AID 1006; P08659; 1.5% of 200,000 active; ATPLite firefly luciferase biochemical luminescence, 10 min; inhibition, % at 10 µM;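 active = inhibition above about 50% when tested at 10 µM, limit read from the data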
Target sequence (P08659 whole entry, looked up): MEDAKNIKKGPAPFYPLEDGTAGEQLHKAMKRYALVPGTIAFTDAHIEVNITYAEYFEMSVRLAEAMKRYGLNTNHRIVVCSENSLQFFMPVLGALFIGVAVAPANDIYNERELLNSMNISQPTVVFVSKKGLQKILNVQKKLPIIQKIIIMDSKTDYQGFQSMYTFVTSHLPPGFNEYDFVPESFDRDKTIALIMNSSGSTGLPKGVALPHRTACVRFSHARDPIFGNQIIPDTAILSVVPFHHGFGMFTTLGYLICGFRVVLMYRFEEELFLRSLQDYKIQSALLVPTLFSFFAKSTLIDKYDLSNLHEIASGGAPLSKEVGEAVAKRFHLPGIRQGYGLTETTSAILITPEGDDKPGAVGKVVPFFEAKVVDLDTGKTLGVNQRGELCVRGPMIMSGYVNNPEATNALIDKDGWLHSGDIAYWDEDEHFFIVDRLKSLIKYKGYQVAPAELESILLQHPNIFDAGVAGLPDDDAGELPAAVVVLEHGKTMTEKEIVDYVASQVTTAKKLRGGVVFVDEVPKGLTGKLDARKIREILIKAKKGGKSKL
PPC-1+TRAIL kill = compounds killing PPC-1 cancer cells with TRAIL present (potentiator screen, no TRAIL-free arm) | 0.41% of 220,000 active | cell killing (% activity), % at 4 µM or 5 µM | AID 1443 | PPC-1 cells + TRAIL, ATPLite viability luminescence;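 active = cell killing above 50% in the first pass at 4 µM, then a duplicate retest at 5 µM averaging 50% or more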
FLuc act counter = affects firefly luciferase, flagging false hits in luciferase stimulation screens | activation factor at 10 µM | P08659 | 200,000 tested, under 10 active | ATPlite luciferase biochemical, luminescence, 10 min; 0 = ATP-free wells, 1 = DMSO control;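 active = luciferase activation factor, scaled between plate controls, of at least 2 with compound at 10 µM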
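System: Luciferase/luciferin detection reagent, cell-free biochemical luciferase assay | Medium: PBS buffer for ATP | Dosing: Test compounds dosed from 2 mM stocks in 100% DMSO | Timing: 10 min at ambient temperature | Signal: Luminescence measurement of luciferase light output | Evaluation: Luciferase activation, seen as luminescence increase over controls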
APP 5'UTR act = APP 5'UTR luciferase reporter activation; SH-SY5Y APP 5'UTR luciferase reporter, luminescence; zero percent = DMSO vehicle wells; activation, % at 2 µM; 1% of 190,000 active; AID 1276;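 active = activation above a set limit, based on mean plus 3 SD of controls, cut at about 140% in these data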
NF-kB neuron act = NF-kB expression increase, human neuronal cells. 1.6% of 190,000 active. fold change at 12.5 µM. AID 1239. NF-kB reporter expression; stronger effect = higher value; in the data active = fold change above about 3.3
A number is an active result; . = inactive; / = no result shown.

SMILES | C8 TRAIL sens | FLuc inh counter | PPC-1+TRAIL kill | FLuc act counter | APP 5'UTR act | NF-kB neuron act
CCOC(=O)C1(C)CCN1C(=O)c1c(F)cccc1F (stereo not given) | . | / | / | / | / | /
COc1ccc(-n2c(C)cc(C(=O)CN3C(=O)c4ccccc4C3=O)c2C)cc1 | . | . | . | . | . | .
CCOc1ccc(C=NN2CCCCCC2)cc1OCC | . | / | / | / | / | /
CC(C)[C@@H]1CC[C@@H](C)C[C@H]1O | . | / | / | / | / | /
CC[C@H](CO)Oc1cc(NCc2cccc(N)c2)c2ncn(C(C)C)c2c1 | . | / | / | / | / | /
C#CCNC(=O)C[C@@H]1C[C@@]2(C(=O)OC)CC(C)(C)CC=C2N(CCCCCCCC)C1=O | . | / | / | / | / | /
CC1(C(=O)NS(=O)(=O)c2ccc(Cl)cc2)CCN1C(=O)c1ccco1 (stereo not given) | . | / | / | / | / | /
COc1cnc(-c2cccc(C(F)(F)F)c2)c(NC(=O)c2cc3ccccc3s2)n1 | . | / | / | / | / | /
Oc1ccccc1-c1cc(-c2ccccc2)no1 | 45 | 51 | . | . | 255 | 12
Nc1nc(N)c2cc(S(=O)(=O)c3ccc4ccccc4c3)ccc2n1 | 72.3 | / | / | / | / | /
Cc1nc(-c2ccc(NC(=O)c3ccco3)cc2)cs1 | 94 | / | / | / | / | /
CN(C)CCOc1cccc(Cl)c1 | . | . | . | . | . | .
COc1ccc(Nc2nc3ccccc3n2C)cc1 | . | / | / | / | / | /
Cc1oc2c(c1C(=O)c1ccc(Cl)cc1)C(=O)C(=O)c1ccccc1-2 | 94.4 | . | . | . | . | .
CC(=O)C1CN(S(=O)(=O)c2ccc(C)cc2)C(c2ccccc2)CC1C (stereo not given) | . | / | / | / | / | /
O=C(N/N=C1\CCc2ccccc21)c1ccccc1Cl | . | . | . | . | . | .
S=C(c1ccc(-c2cccc(Cl)c2)o1)N1CCOCC1 | . | . | . | . | 141 | 5.7
CC1=CC(=O)C=C(C)C1=NOS(=O)(=O)c1ccccc1 | . | . | . | . | . | 4
O=C(CCl)Nc1c(C(=O)Nc2ccc3c(c2)OCCO3)oc2ccccc12 | 61.5 | / | / | / | / | /
Cc1ccc(C)c(CC(=O)N2CCCCC2c2cc(C(=O)Nc3cccc(C#N)c3)no2)c1 (stereo not given) | . | / | / | / | / | /
O=C(Nc1ccccc1)Nc1ccc2ocnc2c1 | . | 60.9 | . | . | . | .
COC1=CC(C)C2CC3OC(O)CC4C(C)=C(OC)C(=O)C(C2(C)C1=O)C34C (stereo not given) | . | / | / | / | / | /
O=C(O)c1cc(-c2cccc3ccccc23)nc2ccccc12 | . | / | / | / | / | /
C#CCOCCOCCOCCNc1nc(N2CCN(C(=O)CCCCCCCCCCNC(=O)[C@H](CCCCN)n3cc(C[C@@H](C)CC)nn3)CC2)nc(N2CCN(C(=O)CCCCCCCCCCNC(=O)[C@H](CCCCN)n3cc(C[C@@H](C)CC)nn3)CC2)n1 | 95 | / | / | / | / | /
CCN(c1ccccc1)S(=O)(=O)c1ccc(OC)c(NC(=O)c2cc(F)c(F)c(F)c2F)c1 | 55.5 | / | / | / | / | /
SMILES | C8 TRAIL sens | FLuc inh counter | PPC-1+TRAIL kill | FLuc act counter | APP 5'UTR act | NF-kB neuron act
O=C(Nc1ccc(Cl)cc1)C1=Cc2cc(Cl)ccc2OC1 | . | . | . | . | / | .
CCn1cnc2sc(-c3ccccc3)cc2c1=O | . | . | . | . | 182 | 5.4
COC(=O)c1sccc1N/N=C/c1cccc(Oc2ccccc2)c1 | . | . | . | . | 176.1 | .
CCCCCCc1cc2cc(C(=O)Nc3ccccc3)c(=O)oc2cc1O | 60.3 | . | . | . | . | .
N#Cc1c(NCCN)nc(NCc2ccccc2)c2c1CCN(Cc1ccccc1)C2 | . | . | . | . | . | /
O=C(Nc1nc2cc3c(cc2s1)OCCO3)c1ccco1 | 88.3 | / | / | / | / | /
Cc1ccc(Nc2nc(N)nc(CN3CCN(c4ccccc4)CC3)n2)cc1Cl | . | . | . | . | . | .
CC1CCN(S(=O)(=O)c2ccc3c(c2)C(=NO)c2cc(S(=O)(=O)N4CCC(C)CC4)ccc2-3)CC1 | 95 | . | 97 | . | . | .
Cn1c(NCc2ccccc2)nc2cc(-c3ccccc3)sc2c1=O | . | / | / | / | / | /
CCN1/C(=C/C=C/C=C/c2sc3ccccc3[n+]2CC)Sc2ccccc21 | / | . | . | . | . | .
Cc1ccc(SCC(=O)c2c(C)nc3cc(C)ccn23)cc1 | . | . | . | . | . | 3.5
COCCN1C[C@@H](CO)O[C@@H](n2cnc3c(NCCO)ncnc32)C1 | . | / | / | / | / | /
